Bounds are passed on as bounds.

The subject of the experiment is CCRF-CEM. The experiment can be described thus: In vitro cytotoxicity against human leukemia CCRF-CEM tumor cell lines. The experiment is classed as functional, cell-based. The gist of the method:
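Log-phase cells seeded at 4.8×10^4 cells per well in RPMI-1640 with 10% dialyzed FBS and 25 mM HEPES. Compounds were dissolved in DMSO at 0.2 mg/mL, serially diluted 1:3 in DMSO, and added to duplicate wells; DMSO final 0.5%, with DMSO-only control wells. Exposure 72 h at 37 °C, 5% CO2. Suspension cells counted by Coulter counter; IC50 from dose–response curves.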
On to `CC(C)C[C@@H]1OC(=O)C(C)(C)CNC(=O)[C@@H]([C@H](C)O)NC(=O)/C=C/C[C@@H]([C@H](C)[C@H]2O[C@@H]2c2ccccc2)OC1=O`, for which inhibition was half-maximal at 1060 nM (IC50).

As for `CC(C)C[C@@H]1OC(=O)C(C)(C)CNC(=O)[C@@H](Cc2ccc(N)c(Cl)c2)NC(=O)/C=C/C[C@@H]([C@H](C)/C=C/c2ccccc2)OC1=O`, the IC50 (usually the midpoint of a concentration-inhibition curve) amounted to 500 nM.

Turning to `CC(C)C[C@@H]1OC(=O)C(C)(C)CNC(=O)[C@@H](Cc2ccc(NC(=O)OCC3c4ccccc4-c4ccccc43)cc2)NC(=O)/C=C/C[C@@H]([C@H](C)/C=C/c2ccccc2)OC1=O`, the IC50 was over 1200 nM.

With `CC(C)C[C@@H]1OC(=O)C(C)(C)CNC(=O)[C@@H](Cc2ccc(O)c(O)c2)NC(=O)/C=C/C[C@@H]([C@H](C)/C=C/c2ccccc2)OC1=O`, the IC50 stood at 1300 nM.

For the compound `CC(C)C[C@@H]1OC(=O)C(C)(C)CNC(=O)[C@@H](CCc2ccccc2)NC(=O)/C=C/C[C@@H]([C@H](C)/C=C/c2ccccc2)OC1=O`, the IC50 was found to be 1660 nM.

For `COc1ccc(C[C@H]2NC(=O)/C=C/C[C@@H]([C@H](C)C3O[C@@H]3c3ccccc3)OC(=O)[C@H](CC(C)C)OC(=O)C(C)(C)CNC2=O)cc1Cl` (stereo not given in full), the IC50 amounted to 0.022 nM.

`CC(C)C[C@@H]1OC(=O)C(C)(C)CNC(=O)[C@@H](Cc2ccc(O)c(Cl)c2)NC(=O)/C=C/C[C@@H]([C@H](C)/C=C/c2ccccc2)OC1=O` had an IC50 of 269 nM.

As to `CC(C)C[C@@H]1OC(=O)C(C)(C)CNC(=O)[C@@H](Cc2ccccc2)NC(=O)/C=C/C[C@@H]([C@H](C)[C@H]2O[C@@H]2c2ccccc2)OC1=O`, the IC50 worked out at 0.183 nM.

Compound `CC(C)C[C@@H]1OC(=O)C(C)(C)CNC(=O)[C@@H](Cc2cccc3ccccc23)NC(=O)/C=C/C[C@@H]([C@H](C)[C@@H]2O[C@H]2c2ccccc2)OC1=O` had an IC50 of 327 nM.

Compound `CC(C)C[C@@H]1OC(=O)C(C)(C)CNC(=O)[C@@H](CC2CCCCC2)NC(=O)/C=C/C[C@@H]([C@H](C)/C=C/c2ccccc2)OC1=O` came in with an IC50 of over 1680 nM.

`CC(C)C[C@@H]1OC(=O)C(C)(C)CNC(=O)[C@@H](Cc2cccnc2)NC(=O)/C=C/C[C@@H]([C@H](C)/C=C/c2ccccc2)OC1=O` yielded an IC50 of 997 nM.

For `CC(C)C[C@@H]1OC(=O)C(C)(C)CNC(=O)[C@@H](CCc2ccccc2)NC(=O)/C=C/C[C@@H]([C@H](C)[C@@H]2O[C@H]2c2ccccc2)OC1=O`, the IC50 was over 1620 nM.

Take `CC(C)C[C@@H]1OC(=O)C(C)(C)CNC(=O)[C@@H](Cc2ccc3ccccc3c2)NC(=O)/C=C/C[C@@H]([C@H](C)/C=C/c2ccccc2)OC1=O`: the IC50 is over 1570 nM.

Regarding `CC(C)C[C@@H]1OC(=O)C(C)(C)CNC(=O)[C@@H](Cc2ccc3ccccc3c2)NC(=O)/C=C/C[C@@H]([C@H](C)[C@@H]2O[C@H]2c2ccccc2)OC1=O`, inhibition was half-maximal at 866 nM (IC50).

`CC(C)C[C@@H]1OC(=O)C(C)(C)CNC(=O)[C@@H](c2ccc(O)cc2)NC(=O)/C=C/C[C@@H]([C@H](C)/C=C/c2ccccc2)OC1=O` displayed an IC50 of over 1690 nM.

Compound `CC(C)C[C@@H]1OC(=O)C(C)(C)CNC(=O)[C@H]2CCCN2C(=O)/C=C/C[C@@H]([C@H](C)[C@H]2O[C@@H]2c2ccccc2)OC1=O` had an IC50 of 1350 nM.

The compound `CC(C)C[C@@H]1OC(=O)C(C)(C)CNC(=O)[C@@H](Cc2ccc(N)cc2)NC(=O)/C=C/C[C@@H]([C@H](C)[C@H]2O[C@@H]2c2ccccc2)OC1=O` registered an IC50 of 10.1 nM.

For the compound `CC(C)C[C@@H]1OC(=O)C(C)(C)CNC(=O)[C@@H](Cc2ccc(NC(=O)OCC3c4ccccc4-c4ccccc43)cc2)NC(=O)/C=C/C[C@@H]([C@H](C)C2OC2c2ccccc2)OC1=O` (stereo not given in full), the IC50 amounted to 115 nM.

As to `CC(C)C[C@@H]1OC(=O)C(C)(C)CNC(=O)[C@@H](CC2CCCCC2)NC(=O)/C=C/C[C@@H]([C@H](C)[C@H]2O[C@@H]2c2ccccc2)OC1=O`, the IC50 was determined as 8.8 nM.

`CC(C)C[C@@H]1OC(=O)C(C)(C)CNC(=O)[C@@H](c2ccc(O)cc2)NC(=O)/C=C/C[C@@H]([C@H](C)[C@H]2O[C@@H]2c2ccccc2)OC1=O`: the IC50 was 274 nM.

The compound `CC(C)C[C@@H]1OC(=O)C(C)(C)CNC(=O)[C@@H](Cc2ccc(N(C)C)c(Cl)c2)NC(=O)/C=C/C[C@@H]([C@H](C)[C@H]2O[C@@H]2c2ccccc2)OC1=O` gave an IC50 of 0.054 nM.

On to `CC(C)C[C@@H]1OC(=O)C(C)(C)CNC(=O)[C@@H](Cc2ccc(NC(=O)OCC3c4ccccc4-c4ccccc43)c(Cl)c2)NC(=O)/C=C/C[C@@H]([C@H](C)C2OC2c2ccccc2)OC1=O` (stereo not given in full), for which half-maximal inhibition (IC50) was put at 15.3 nM.

As for `CC(C)C[C@@H]1OC(=O)C(C)(C)CNC(=O)[C@@H](Cc2ccc(O)c(Cl)c2)NC(=O)/C=C/C[C@@H]([C@H](C)[C@H]2O[C@@H]2c2ccccc2)OC1=O`, it took 0.52 nM to reach half-maximal inhibition (IC50).

`CC(C)C[C@@H]1OC(=O)C(C)(C)CNC(=O)[C@@H](C(C)C)NC(=O)/C=C/C[C@@H]([C@H](C)/C=C/c2ccccc2)OC1=O` registered an IC50 of over 1850 nM.

`CC(C)C[C@@H]1OC(=O)C(C)(C)CNC(=O)[C@@H](Cc2ccc(I)cc2)NC(=O)/C=C/C[C@@H]([C@H](C)/C=C/c2ccccc2)OC1=O`: the IC50 stood at 607 nM.

In turn, `CC(C)C[C@@H]1OC(=O)C(C)(C)CNC(=O)[C@@H](Cc2ccc3ccccc3c2)NC(=O)/C=C/C[C@@H]([C@H](C)[C@H]2O[C@@H]2c2ccccc2)OC1=O` yielded an IC50 of 48 nM.

The compound `CC(C)C[C@@H]1OC(=O)C(C)(C)CNC(=O)[C@H]2CCCN2C(=O)/C=C/C[C@@H]([C@H](C)/C=C/c2ccccc2)OC1=O` gave an IC50 of over 1860 nM.

On to `CC(C)C[C@@H]1OC(=O)C(C)(C)CNC(=O)CNC(=O)/C=C/C[C@@H]([C@H](C)[C@H]2O[C@@H]2c2ccccc2)OC1=O`, for which the IC50 was over 1940 nM.

In the case of `CC(C)C[C@@H]1OC(=O)C(C)(C)CNC(=O)[C@@H](Cc2cccc3ccccc23)NC(=O)/C=C/C[C@@H]([C@H](C)[C@H]2O[C@@H]2c2ccccc2)OC1=O`, the IC50 was 35 nM.

Compound `COc1ccc(C[C@H]2NC(=O)/C=C/C[C@@H]([C@H](C)/C=C/c3ccccc3)OC(=O)[C@H](CC(C)C)OC(=O)C(C)(C)CNC2=O)cc1Cl` yielded an IC50 of 13.8 nM.

The compound `CC(C)C[C@@H]1OC(=O)C(C)(C)CNC(=O)[C@@H](Cc2cccc3ccccc23)NC(=O)/C=C/C[C@@H]([C@H](C)/C=C/c2ccccc2)OC1=O` came in with an IC50 of over 1570 nM.

The compound `CC(C)C[C@@H]1OC(=O)C(C)(C)CNC(=O)[C@@H](COCc2ccccc2)NC(=O)/C=C/C[C@@H]([C@H](C)/C=C/c2ccccc2)OC1=O` registered an IC50 of 856 nM.

Regarding `CC(C)C[C@@H]1OC(=O)C(C)(C)CNC(=O)[C@@H](Cc2ccc(O)c(Cl)c2)NC(=O)/C=C/C[C@@H]([C@H](C)[C@@H]2O[C@H]2c2ccccc2)OC1=O`, the IC50 is 31 nM.

The compound `CC(C)C[C@@H]1OC(=O)C(C)(C)CNC(=O)[C@@H](Cc2ccc(O)cc2)NC(=O)/C=C/C[C@@H]([C@H](C)/C=C/c2ccccc2)OC1=O` displayed an IC50 of 734 nM.

`CC(C)C[C@@H]1OC(=O)C(C)(C)CNC(=O)[C@@H](Cc2ccc(O)cc2)NC(=O)/C=C/C[C@@H]([C@H](C)[C@H]2O[C@@H]2c2ccccc2)OC1=O` displayed an IC50 of 4.11 nM.

On to `CC(C)C[C@@H]1OC(=O)C(C)(C)CNC(=O)[C@@H](Cc2ccccc2)NC(=O)/C=C/C[C@@H]([C@H](C)/C=C/c2ccccc2)OC1=O`, for which the IC50 was determined as 412 nM.

In the case of `CC(C)C[C@@H]1OC(=O)C(C)(C)CNC(=O)[C@@H](COCc2ccccc2)NC(=O)/C=C/C[C@@H]([C@H](C)[C@@H]2O[C@H]2c2ccccc2)OC1=O`, the 50% inhibitory concentration (IC50) was found to be 975 nM.

`CC(C)C[C@@H]1OC(=O)C(C)(C)CNC(=O)CNC(=O)/C=C/C[C@@H]([C@H](C)/C=C/c2ccccc2)OC1=O` had an IC50 of over 2000 nM.

As to `CC(C)C[C@@H]1OC(=O)C(C)(C)CNC(=O)[C@@H](CCc2ccccc2)NC(=O)/C=C/C[C@@H]([C@H](C)[C@H]2O[C@@H]2c2ccccc2)OC1=O`, the midpoint of inhibition, the IC50, lay at 598 nM.

`CC(C)C[C@@H]1OC(=O)C(C)(C)CNC(=O)[C@@H]([C@H](C)O)NC(=O)/C=C/C[C@@H]([C@H](C)/C=C/c2ccccc2)OC1=O` came in with an IC50 of over 1840 nM.

As to `CC(C)C[C@@H]1OC(=O)C(C)(C)CNC(=O)[C@@H](Cc2ccc(N)c(Cl)c2)NC(=O)/C=C/C[C@@H]([C@H](C)[C@H]2O[C@@H]2c2ccccc2)OC1=O`, the IC50 came to 0.58 nM.

Compound `CC(C)C[C@@H]1OC(=O)C(C)(C)CNC(=O)[C@@H](Cc2ccc(NC(=O)OCC3c4ccccc4-c4ccccc43)c(Cl)c2)NC(=O)/C=C/C[C@@H]([C@H](C)/C=C/c2ccccc2)OC1=O` gave an IC50 of over 1250 nM.

`CC(C)C[C@@H]1OC(=O)C(C)(C)CNC(=O)[C@@H](COCc2ccccc2)NC(=O)/C=C/C[C@@H]([C@H](C)[C@H]2O[C@@H]2c2ccccc2)OC1=O`: the IC50 is 249 nM.

In turn, `CC(C)C[C@@H]1OC(=O)C(C)(C)CNC(=O)[C@@H](Cc2ccc(N)cc2)NC(=O)/C=C/C[C@@H]([C@H](C)/C=C/c2ccccc2)OC1=O` came in with an IC50 of 1540 nM.

In turn, `CC(C)C[C@@H]1OC(=O)C(C)(C)CNC(=O)[C@@H](C(C)C)NC(=O)/C=C/C[C@@H]([C@H](C)[C@H]2O[C@@H]2c2ccccc2)OC1=O` showed an IC50 of over 1800 nM.

Values taken from ChEMBL document CHEMBL1132297, “Novel cryptophycin antitumor agents: synthesis and cytotoxicity of fragment "B" analogues” (J Med Chem, 1999).
